The values that follow come from ChEMBL document CHEMBL4680287, “Ibrexafungerp: An orally active β-1,3-glucan synthesis inhibitor” (Bioorg Med Chem Lett, 2021).

Series [1] relates to Candida albicans. Put plainly: Antifungal activity against Candida albicans MY1055 infected in DBA/2 mouse model of disseminated candidiasis assessed as reduction in fungal burden in kidney by measuring log change in colony forming units at 12.5 mg/kg, ip bid for 7 days by TOKA. Type of series: functional. The following applies: time 7 day. The method in brief: (§1)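 Murine disseminated candidiasis model (TOKA) in mice challenged with C. albicans MY1055 at 2.44 x 10^4 CFU/mouse. Dosed PO, or IP where stated. Kidneys collected aseptically 7 days after challenge and CFUs/g counted. Change in log CFU/g is relative to sham-treated controls; significance by two-tailed t test. Clearance is the percentage of kidneys below the detection limit.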

In a further series the test system is Aspergillus fumigatus. Put plainly: Antifungal activity against Aspergillus fumigatus MF5668 assessed inhibition of fungal growth by measuring morphological changes measured after 24 hrs by microscopy. It is filed as functional. Particulars: read-out: MEC. The method in brief:
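Microdilution per CLSI protocols in RPMI medium. Read-out is the minimum effective concentration (MEC). Run without serum and with 50% human serum.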

The subject of series [2] is Candida albicans. Put plainly: Antifungal activity against Candida albicans MY1055 infected in DBA/2 mouse model of disseminated candidiasis assessed as reduction in fungal burden in kidney by measuring log change in colony forming units at 12.5 mg/kg, po bid for 7 days by TOKA. It is filed as functional. Particulars: time 7 day. Put shortly: as §1
Series [3] has as its system Candida albicans. The experiment in a line: Antifungal activity against Candida albicans MY1055 assessed as fungal growth inhibition measured after 24 hrs in presence of 50% mouse serum by liquid microdilution method. Type of series: functional. Put shortly: (§2)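 Broth microdilution per CLSI protocols in RPMI medium. Read-out is the MIC, the lowest concentration completely inhibiting fungal growth. Run without serum and with added serum.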
On the technique in general: In broth dilution the organism is exposed to a series of concentrations in liquid medium.

The nature of series [4]: Inhibition of beta-1,3-glucan synthase in Candida albicans MY1055 microsomal membrane assessed as inhibition of TCA-insoluble material formation using UDP-[3H]-glucose as substrate incubated for 2 hrs in presence of GTP by radioactivity-based assay. It is filed as microsomes, Microsome. Put shortly: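 GS IC50 measured using Candida albicans MY1055 microsomal membrane fragments as the enzyme source.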

The test system of series [5] is Candida albicans. Put plainly: Antifungal activity against Candida albicans MY1055 assessed as fungal growth inhibition measured after 24 hrs by liquid microdilution method. Type of series: functional. Put shortly: as §2
Series [6] in a line: Oral bioavailability in mouse. It is filed as ADME, organism-based. Particulars: in vivo. The method in brief: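 Oral bioavailability calculated as oral AUC normalized to the IV dose, divided by the IV AUC.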
A short description of series [7]: Dose normalized AUC in po dosed mouse. It is filed as ADME, organism-based. The following applies: in vivo.
In series [8] the test system is Candida albicans. The experiment in a line: Antifungal activity against Candida albicans MY1055 infected in DBA/2 mouse model of disseminated candidiasis assessed as reduction in fungal burden in kidney by measuring log change in colony forming units at 25 mg/kg, po bid for 7 days by TOKA. It is filed as functional. The following applies: time 7 day. Put shortly:
as §1

Series [9] concerns Candida albicans. The experiment in a line: Antifungal activity against Candida albicans MY1055 infected in DBA/2 mouse model of disseminated candidiasis assessed as reduction in fungal burden in kidney by measuring log change in colony forming units at 6.25 mg/kg, po bid for 7 days by TOKA. Type of series: functional. The following applies: time 7 day. The method in brief:
as §1

In brackets after ≈: the same amount, converted by molar mass.

The term MIC denotes the lowest concentration that inhibits growth of the organism. As a reminder, the IC50 is the concentration at which inhibition is half-maximal. On to `CC(C)[C@@H](C)[C@@]1(C)CC[C@]2(C)[C@H]3CC[C@@H]4[C@@]5(COC[C@@]4(C)[C@@H](OCC(C)(C)N)[C@H](n4ncnc4-c4ccncc4)C5)C3=CC[C@@]2(C)[C@@H]1C(=O)O`, for which the Activity in the series with Candida albicans [1] is reported as -4.2 deltalog10CFU; in the series with Candida albicans [2], -1.1 deltalog10CFU. Further, in the series with Aspergillus fumigatus, the minimal effective concentration is under 0.03 µg/mL. In addition, the MIC turned out to be 0.5 µg/mL in the series on Candida albicans [3] and 0.015 µg/mL (≈ 0.0218 µM) in the series with Candida albicans [5]. The IC50 in [4] is 0.001 µg/mL.

For orientation: bioavailability means the share of a dose that reaches the circulation, judged against a reference dose that is usually intravenous. `CN[C@@](C)(CO[C@H]1[C@H](n2ncnc2-c2ccncc2)C[C@@]23COC[C@]1(C)[C@@H]2CC[C@H]1C3=CC[C@@]2(C)[C@H](C(=O)O)[C@@](C)([C@H](C)C(C)C)CC[C@]12C)C(C)C` gave a bioavailability in series [6] of 29%. The compound further yielded an AUC/dose in series [7] of 0.83 µM·kg·h/mg. In the series with Aspergillus fumigatus, the minimal effective concentration is under 0.03 µg/mL. In addition, the Activity in the series with Candida albicans [8] is reported as -3.7 deltalog10CFU; in the series with Candida albicans [2], -3.1 deltalog10CFU; in the series on Candida albicans [9] it was -0.9 deltalog10CFU. Besides, the results for the MIC in the series on Candida albicans [3] and with Candida albicans [5] were 0.5 µg/mL and 0.06 µg/mL (≈ 0.0822 µM), respectively. Also, the IC50 in [4] was found to be 0.001 µg/mL.

Compound `CC(C)[C@@H](C)[C@@]1(C)CC[C@]2(C)[C@H]3CC[C@@H]4[C@@]5(COC[C@@]4(C)[C@@H](OC[C@@]4(N)CCOCC4(C)C)[C@H](n4ncnc4-c4ccncc4)C5)C3=CC[C@@]2(C)[C@@H]1C(=O)O` came in with a bioavailability in [6] of 25%. Further, the AUC/dose in series [7] is 0.35 µM·kg·h/mg. Moreover, the minimal effective concentration in the series on Aspergillus fumigatus turned out to be 0.004 µg/mL. In addition, the Activity in the series with Candida albicans [8] was -3.2 deltalog10CFU; with Candida albicans [2], -2.2 deltalog10CFU; with Candida albicans [9], -0.9 deltalog10CFU. Further, the minimum inhibitory concentration (MIC) with Candida albicans [3] is 1 µg/mL; with Candida albicans [5], 0.06 µg/mL (≈ 0.0791 µM). The IC50 in [4] was found to be 0.004 µg/mL.

On to `CC(C)[C@@H](C)[C@@]1(C)CC[C@]2(C)[C@H]3CC[C@@H]4[C@@]5(COC[C@@]4(C)[C@@H](OC[C@](C)(N)C(C)C)[C@H](n4ncnc4-c4cncnc4)C5)C3=CC[C@@]2(C)[C@@H]1C(=O)O`, for which, in series [6], the bioavailability turned out to be 26%. Moreover, the AUC/dose in [7] stood at 0.33 µM·kg·h/mg. The minimal effective concentration in the series on Aspergillus fumigatus was under 0.03 µg/mL. The figures for the Activity in the series with Candida albicans [8], in the series with Candida albicans [2] and in the series with Candida albicans [9] were -3 deltalog10CFU, -3 deltalog10CFU and -2.1 deltalog10CFU, respectively. For the same compound, the MIC in the series with Candida albicans [3] was found to be 1 µg/mL; in the series with Candida albicans [5] it was 0.06 µg/mL (≈ 0.0837 µM). For the same compound, in series [4], the IC50 was 0.006 µg/mL.

The compound `CC(C)[C@@H](C)[C@@]1(C)CC[C@]2(C)[C@H]3CC[C@@H]4[C@@]5(COC[C@@]4(C)[C@@H](OC[C@](C)(N)C(C)C)[C@H](n4ncnc4-c4ccncc4F)C5)C3=CC[C@@]2(C)[C@@H]1C(=O)O` came in with a bioavailability in series [6] of 26%. The same compound came in with an AUC/dose in [7] of 0.34 µM·kg·h/mg. In the series on Aspergillus fumigatus, the minimal effective concentration was 0.008 µg/mL. The Activity with Candida albicans [8] is given as -4.2 deltalog10CFU; with Candida albicans [2], -2.5 deltalog10CFU; with Candida albicans [9], -2.6 deltalog10CFU. Besides, the MIC in the series on Candida albicans [3] is 1 µg/mL; with Candida albicans [5] it was 0.015 µg/mL (≈ 0.0204 µM). The IC50 in series [4] worked out at 0.001 µg/mL.

For `CC(C)[C@@H](C)[C@@]1(C)CC[C@]2(C)[C@H]3CC[C@@H]4[C@@]5(COC[C@@]4(C)[C@@H](OC[C@](C)(N)C4(C)CC4)[C@H](n4ncnc4-c4ccncc4)C5)C3=CC[C@@]2(C)[C@@H]1C(=O)O`, the bioavailability in series [6] stood at 36%. In series [7], this compound returned an AUC/dose of 0.65 µM·kg·h/mg. Further, the minimal effective concentration in the series with Aspergillus fumigatus is under 0.03 µg/mL. Also, the Activity was -4.3 deltalog10CFU in the series with Candida albicans [8], -2.6 deltalog10CFU in the series on Candida albicans [2] and -1.5 deltalog10CFU in the series with Candida albicans [9]. The MIC was 0.5 µg/mL with Candida albicans [3] and under 0.03 µg/mL in the series on Candida albicans [5]. Besides, the IC50 in series [4] turned out to be 0.002 µg/mL.

In series [6], `CC(C)[C@@H](C)[C@@]1(C)CC[C@]2(C)[C@H]3CC[C@@H]4[C@@]5(COC[C@@]4(C)[C@@H](OC[C@](C)(N)C(C)C)[C@H](n4ncnc4-c4ccnnc4)C5)C3=CC[C@@]2(C)[C@@H]1C(=O)O` had a bioavailability of 29%. In series [7], this compound had an AUC/dose of 0.23 µM·kg·h/mg. For the same compound, the minimal effective concentration in the series on Aspergillus fumigatus is under 0.03 µg/mL. Moreover, the Activity with Candida albicans [8] is given as -2.6 deltalog10CFU; in the series on Candida albicans [2] it was -1.2 deltalog10CFU; in the series on Candida albicans [9] it was -1.2 deltalog10CFU. In addition, the results for the MIC in the series on Candida albicans [3] and in the series on Candida albicans [5] were 1 µg/mL and 0.125 µg/mL (≈ 0.174 µM), respectively. Moreover, the half-maximal inhibitory concentration (IC50) in series [4] was found to be 0.002 µg/mL.

Consider `CC(C)[C@@H](C)[C@@]1(C)CC[C@]2(C)[C@H]3CC[C@@H]4[C@@]5(COC[C@@]4(C)[C@@H](OC[C@](C)(N)C(C)C)[C@H](n4ncnc4-c4cccnc4)C5)C3=CC[C@@]2(C)[C@@H]1C(=O)O`, for which the bioavailability in [6] was 11%. In addition, the AUC/dose in [7] was determined as 0.17 µM·kg·h/mg. In the series on Aspergillus fumigatus, the minimal effective concentration is under 0.03 µg/mL. The values for the Activity with Candida albicans [8], in the series with Candida albicans [2] and with Candida albicans [9] were -3.1 deltalog10CFU, -2.9 deltalog10CFU and -1.4 deltalog10CFU, respectively. Moreover, the MIC was found to be 1 µg/mL in the series on Candida albicans [3] and 0.06 µg/mL (≈ 0.0838 µM) with Candida albicans [5]. Besides, in series [4], the IC50 stood at 0.004 µg/mL.

Take `CN[C@@](C)(CO[C@H]1[C@H](n2ncnc2-c2cccnc2)C[C@@]23COC[C@]1(C)[C@@H]2CC[C@H]1C3=CC[C@@]2(C)[C@H](C(=O)O)[C@@](C)([C@H](C)C(C)C)CC[C@]12C)C(C)C`: the bioavailability in series [6] was determined as 21%. This compound gave an AUC/dose in [7] of 0.59 µM·kg·h/mg. Besides, the minimal effective concentration with Aspergillus fumigatus was under 0.03 µg/mL. Moreover, the figures for the Activity in the series with Candida albicans [8], in the series on Candida albicans [2] and in the series on Candida albicans [9] were -3 deltalog10CFU, -2.4 deltalog10CFU and -1.1 deltalog10CFU, respectively. The figures for the minimum inhibitory concentration (MIC) with Candida albicans [3] and in the series on Candida albicans [5] were 1 µg/mL and 0.25 µg/mL (≈ 0.342 µM), respectively. For the same compound, the IC50 in [4] came to 0.005 µg/mL.

As to `CC(C)[C@@H](C)[C@@]1(C)CC[C@]2(C)[C@H]3CC[C@@H]4[C@@]5(COC[C@@]4(C)[C@@H](OC[C@](C)(N)C(C)C)[C@H](n4ncnc4-c4ccccc4)C5)C3=CC[C@@]2(C)[C@@H]1C(=O)O`, the bioavailability in [6] came to 28%. The compound further came in with an AUC/dose in series [7] of 0.5 µM·kg·h/mg. Besides, the minimal effective concentration with Aspergillus fumigatus is under 0.03 µg/mL. Further, the Activity with Candida albicans [8] is -2.4 deltalog10CFU; in the series on Candida albicans [2], -1.7 deltalog10CFU; in the series on Candida albicans [9] it was -0.2 deltalog10CFU. Besides, the figures for the MIC in the series with Candida albicans [3] and in the series on Candida albicans [5] were 4 µg/mL and 0.25 µg/mL (≈ 0.35 µM), respectively. Besides, the IC50 in series [4] is 0.003 µg/mL.
